ChEMBL document CHEMBL1127484, “5-Aryl-3-(alkylthio)-4H-1,2,4-triazoles as selective antagonists of strychnine-induced convulsions and potential antispastic agents” (J Med Chem, 1994)
The source made the active and inactive calls.

How the values were obtained:
[1] = test system: Mus musculus; test: Effective dose required for antagonist activity against 3-mercaptopropionic-acid-induced seizures in mice when administered intraperitoneally; Range is 100-200; format: functional; conditions: ip
Outline: (§1)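 CD-1 male mice (18–26 g), groups of 5 or 10, housed individually, dosed ip in distilled H2O or H2O/Tween 80. Convulsant given 30 min later. Strychnine sulfate 2.7 mg/kg ip: protection = no tonic extension >15 min. MES 50 mA, 0.2 s, corneal: no tonic hind-limb extension. PTZ 60 mg/kg iv: no clonic seizures for 2 min. MPA 100 mg/kg iv: no seizures for 5 min. ED50 by quantal analysis from ≥4 doses, ≥10 mice each.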

[2] = test system: Mus musculus; test: Effective dose required for antagonist activity against maximal electroshock induced seizures in mice when administered intraperitoneally; Range is 100-200; format: functional; conditions: ip; outline: as §1
[3] = test system: Mus musculus; test: Effective dose required for antagonist activity against pentylenetetrazole-induced seizures in mice when administered intraperitoneally; Range is 25-50; format: functional; conditions: ip; outline: as §1
[4] = test system: Mus musculus; test: Effective dose required for antagonist activity against strychnine induced seizures in mice when administered intraperitoneally; format: functional; conditions: ip; outline: as §1
[5] = Dose encompassing the 50% lethal effect was recorded when administered intraperitoneally in mice; format: ADME, organism-based; conditions: mouse, in vivo, ip
Outline: (§2)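 Deaths were recorded over the 7 days after dosing. The estimated LD50 was taken as the dose range spanning 50% lethality.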

[6] = test system: Mus musculus; test: Effective dose required for antagonist activity against maximal electroshock induced seizures in mice when administered intraperitoneally; format: functional; conditions: ip; outline: as §1
[7] = test system: Mus musculus; test: Effective dose required for antagonist activity against pentylenetetrazole-induced seizures in mice when administered intraperitoneally; format: functional; conditions: ip; outline: as §1
[8] = test system: Mus musculus; test: Effective dose required for antagonist activity against 3-mercaptopropionic-acid induced seizures in mice when administered intraperitoneally; format: functional; conditions: ip; outline: as §1
[9] = Dose encompassing the 50% lethal effect was recorded when administered intraperitoneally in mice; Range is 400-800; format: ADME, organism-based; conditions: mouse, in vivo, ip; outline: as §2
[10] = test system: Mus musculus; test: Effective dose required for antagonist activity against pentylenetetrazole-induced seizures in mice when administered intraperitoneally; Range is 100-200; format: functional; conditions: ip; outline: as §1
[11] = test system: Mus musculus; test: Effective dose required for antagonist activity against strychnine induced seizures in mice when administered intraperitoneally; Range is 50-100; format: functional; conditions: ip; outline: as §1
[12] = test system: Mus musculus; test: Effective dose required for antagonist activity against pentylenetetrazole-induced seizures in mice when administered intraperitoneally; 100-200; format: functional; conditions: ip; outline: as §1
[13] = Dose encompassing the 50% lethal effect was recorded when administered intraperitoneally in mice; 400-800; format: ADME, organism-based; conditions: mouse, in vivo, ip; outline: as §2
[14] = test system: Mus musculus; test: Effective dose required for antagonist activity against 3-mercaptopropionic-acid-induced seizures in mice when administered intraperitoneally; Range 100-200; format: functional; conditions: ip; outline: as §1
[15] = test system: Mus musculus; test: Effective dose required for antagonist activity against pentylenetetrazole-induced seizures in mice when administered intraperitoneally; Range 100-200; format: functional; conditions: ip; outline: as §1
[16] = test system: Mus musculus; test: Effective dose required for antagonist activity against maximal electroshock induced seizures in mice when administered intraperitoneally; Range is 50-100; format: functional; conditions: ip; outline: as §1
[17] = test system: Mus musculus; test: Effective dose required for antagonist activity against pentylenetetrazole-induced seizures in mice when administered intraperitoneally; Range is 50-100; format: functional; conditions: ip; outline: as §1
[18] = target: T1, GABA-A receptor; anion channel (Rattus norvegicus) (UniProt O09028+P15431+P18506+P18508+P19969+P20236+P23574+P23576+P28471+P28473+P30191+P62813+P63079+P63138+Q91ZM7+Q9ES14); test: In vitro displacement of [3H]flunitrazepam at GABA-A benzodiazepine site in rat cortical membranes at 100 uM (Inactive); format: cell membranes; conditions: Membrane
[19] = target: T1, GABA-A receptor; anion channel (Rattus norvegicus); test: In vitro displacement of [35S]TBPS at GABA-A picrotoxin convulsant site in rat cortical membranes at 100 uM (Inactive); format: cell membranes; conditions: Membrane
[20] = target: T1, GABA-A receptor; anion channel (Rattus norvegicus); test: In vitro displacement of [3H]muscimol from GABA-A receptor in rat cortical membranes at 100 uM (Inactive); format: cell membranes; conditions: Membrane
[21] = target: GABA B receptor (Rattus norvegicus) (UniProt Q9Z0U4+O88871); test: In vitro displacement of [3H]baclofen at GABA-B receptor in rat cortical membranes at 100 uM (Inactive); format: cell membranes; conditions: Membrane
[22] = test system: Rattus norvegicus; test: Effect of compound on […] function in spinal transected rats at 10 mg/Kg; format: functional
Outline: (§3)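 Spinal-transected rats, 5-10 weeks post-transection. Hind-limb activity recorded by transducer. Output integrated over the first 3 s after leg pull (stretch-evoked reflex function) and over the next 57 s (spontaneous hyperreflexia). Sessions were run before and after ip dosing. Test agent given as suspension in distilled H2O/1% Tween 80, or as solution in distilled H2O. Data expressed as % of control; paired t test or least-squared-means comparisons.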

[23] = test system: Rattus norvegicus; test: Effect of compound on reflux function in spinal transected rats at 20 mg/Kg; format: functional; outline: as §3
[24] = test system: Rattus norvegicus; test: Effect of compound on reflux function in spinal transected rats at 40 mg/Kg; format: functional; outline: as §3
[25] = test system: Rattus norvegicus; test: Effect of compound on reflux function in spinal transected rats at 5 mg/Kg; format: functional; outline: as §3
[26] = test system: Rattus norvegicus; test: Effect of compound on hyperreflexia in spinal transected rats at 10 mg/Kg; format: functional; outline: as §3
[27] = test system: Rattus norvegicus; test: Effect of compound on hyperreflexia in spinal transected rats at 20 mg/Kg; format: functional; outline: as §3
[28] = target: Gamma-aminobutyric acid receptor subunit gamma-1 (Rattus norvegicus) (UniProt P23574); test: Enhancement of 1 uM muscimol-stimulated 36Cl- uptake into rat cerebellar membrane; format: functional; conditions: Cerebellum
Outline: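 Rat cerebellar membrane vesicles (adult male Sprague-Dawley) in HEPES/Tris buffer, pH 7.5. Preincubated on ice for 15 min with vehicle (0.2% DMSO) or 10 μM compound, then 5 min at 34 °C. 36Cl uptake run for 3 s with 1 μM muscimol and stopped by ice-cold 100 μM picrotoxin buffer plus filtration. Muscimol-stimulated uptake = uptake minus uptake without muscimol, in nmol/mg protein/3 s. Mean ± SEM, n = 3; Student's t test.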

[29] = test system: Rattus norvegicus; test: Effect of compound on hyperreflexia in spinal transected rats at 40 mg/Kg; format: functional; outline: as §3

Sequence of Gamma-aminobutyric acid receptor subunit gamma-1 (Rattus norvegicus) (P23574 whole entry): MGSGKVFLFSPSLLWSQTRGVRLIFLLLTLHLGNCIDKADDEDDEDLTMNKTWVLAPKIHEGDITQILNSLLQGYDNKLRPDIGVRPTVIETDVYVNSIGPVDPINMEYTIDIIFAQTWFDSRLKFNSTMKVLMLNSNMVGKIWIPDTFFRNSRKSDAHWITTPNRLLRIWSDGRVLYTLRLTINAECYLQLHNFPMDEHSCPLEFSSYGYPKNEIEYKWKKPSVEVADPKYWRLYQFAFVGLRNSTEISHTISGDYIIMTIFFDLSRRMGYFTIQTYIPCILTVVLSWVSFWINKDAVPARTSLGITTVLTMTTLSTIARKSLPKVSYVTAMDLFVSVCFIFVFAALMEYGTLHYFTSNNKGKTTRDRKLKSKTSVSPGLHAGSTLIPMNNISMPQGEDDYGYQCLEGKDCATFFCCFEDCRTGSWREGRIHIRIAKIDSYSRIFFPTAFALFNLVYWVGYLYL

SMILES	ED50 [4] [mg/kg]	LD50 [5] [mg/kg]	ED50 [6] [mg/kg]	ED50 [7] [mg/kg]	ED50 [8] [mg/kg]	also measured
CCn1c(SC)nnc1-c1ccccc1F	75	> 800				ED50 [1]: 200 mg/kg; ED50 [2]: 200 mg/kg; ED50 [3]: 50 mg/kg
CSc1nnc(-c2cccs2)n1C	34.1		> 100	> 100	> 100	LD50 [9]: 800 mg/kg
Cn1c(-c2ccccc2)nnc1[S+](C)[O-] (configuration not stated)	18.6		> 100	> 100	> 100	LD50 [9]: 800 mg/kg
CCS(=O)(=O)c1nnc(-c2ccccc2F)n1C	85.8	> 800	> 200		> 200	ED50 [10]: 200 mg/kg
Cn1c(-c2ccccc2F)nnc1[S+](C)[O-] (configuration not stated)	20	> 800	> 200	57.9	> 200	
O=C1NC(=O)C(c2ccccc2)(c2ccccc2)N1 [PHENYTOIN]	> 200		25.9	> 32	89	
CSc1nnc(-c2ccc(C)cc2)n1C			> 100	> 100	> 100	LD50 [9]: 800 mg/kg; ED50 [11]: 100 mg/kg
Cn1c(-c2cccc(F)c2)nnc1S(C)(=O)=O	12.1	> 800	> 200	> 200	> 200	
CC[S+]([O-])c1nnc(-c2ccccc2F)n1C (configuration not stated)	32.7	> 800		> 200	> 200	ED50 [2]: 200 mg/kg
CCSc1nnc(-c2ccccc2)n1C	> 200		> 200		> 200	ED50 [12]: 200 mg/kg; LD50 [13]: 800 mg/kg
Cn1c(-c2cccc3ccccc23)nnc1[S+](C)[O-] (configuration not stated)	> 200	> 800	> 200	> 200	> 200	
CSc1nnc(-c2ccccc2F)n1C	8.8		> 200	61.3		LD50 [9]: 800 mg/kg
CC[S+]([O-])c1nnc(-c2ccccc2)n1C (configuration not stated)		> 800	> 200		> 200	ED50 [10]: 200 mg/kg
CSc1nnc(-c2ccccc2)n1C	37.8	> 800	> 200			ED50 [14]: 200 mg/kg; ED50 [15]: 200 mg/kg
Cn1c(-c2ccccc2F)nnc1S(C)(=O)=O	17.6	> 800	> 100	> 100	> 100	
CSc1nnc(-c2ccc(Cl)cc2)n1C	28.1	> 800	> 200	> 200		
CSc1nnc(-c2cccc3ccccc23)n1C	> 200	> 800	> 200	> 200	> 200	
Cn1c(-c2cccc3ccccc23)nnc1S(C)(=O)=O	> 200	> 800	> 200	> 200	> 200	
Cn1nc(-c2ccccc2)nc1S(C)(=O)=O	> 200	> 800	> 200	> 200	> 200	
CN1C(=O)CN=C(c2ccccc2)c2cc(Cl)ccc21 [DIAZEPAM]	40.6		14.8	1.5	0.9	
Cn1nc(-c2ccccc2)nc1[S+](C)[O-] (configuration not stated)	> 200				> 200	ED50 [16]: 100 mg/kg; ED50 [17]: 100 mg/kg; LD50 [9]: 800 mg/kg

SMILES	ED50 [4] [mg/kg]	LD50 [5] [mg/kg]	ED50 [6] [mg/kg]	ED50 [7] [mg/kg]	ED50 [8] [mg/kg]	also measured
Cc1ccc(-c2nnc([S+](C)[O-])n2C)cc1 (configuration not stated)		> 800	> 200	> 200	> 200	ED50 [11]: 100 mg/kg
Cc1ccc(-c2nnc(S(C)(=O)=O)n2C)cc1	> 200	> 800	> 200	> 200	> 200	
Cn1c(-c2cccs2)nnc1S(C)(=O)=O	> 200	> 800	> 200	> 200	> 200	
CCSc1nnc(-c2ccccc2F)n1C					> 200	ED50 [2]: 200 mg/kg; ED50 [17]: 100 mg/kg; LD50 [9]: 800 mg/kg
CCCC(CCC)C(=O)O [VALPROIC ACID]	> 200		> 200			ED50 [10]: 200 mg/kg
Cn1nc(S(C)(=O)=O)nc1-c1ccccc1	> 200	> 800	> 200	> 200	> 200	
Cn1c(-c2ccccc2)nnc1S(C)(=O)=O		> 800	> 200	55	> 200	Displacement [18]: inactive; Displacement [19]: inactive; Displacement [20]: inactive; Displacement [21]: inactive; Control [22]: 116%; Control [23]: 114%; Control [24]: 87%; Control [25]: 101%; Control [26]: 46%; Control [27]: 78%; Uptake (nM 3s-1 (mg of protein)-1) [28]: 3.82; Control [29]: 43%
CSc1nc(-c2ccccc2)nn1C	> 200	> 800			> 200	ED50 [2]: 200 mg/kg; ED50 [17]: 100 mg/kg
COc1ccc(-c2nnc([S+](C)[O-])n2C)cc1 (configuration not stated)			> 100	> 100	> 100	LD50 [9]: 800 mg/kg; ED50 [11]: 100 mg/kg
CSc1nnc(-c2ccccc2Cl)n1C	> 50		> 50	> 50	> 50	LD50 [9]: 800 mg/kg
CSc1nc(-c2ccccc2)n(C)n1	> 100	> 800	> 100	> 100	> 100	
COc1ccc(-c2nnc(S(C)(=O)=O)n2C)cc1	> 200	> 800	> 200	> 200	> 200	
CSc1n[nH]c(-c2ccc(F)cc2)n1	> 200	> 800	> 200	> 200	> 200	
CSc1nnc(-c2cccc(F)c2)n1C	13.8	> 800	> 200	> 200	> 200	
Cn1nc(-c2ccc(Cl)cc2)nc1S(C)(=O)=O	> 200	> 800	> 200	> 200	> 200	
Cn1nc([S+](C)[O-])nc1-c1ccccc1 (configuration not stated)	> 200	> 800	> 200	> 200	> 200	
Cn1nc(-c2cccc(F)c2)nc1S(C)(=O)=O	> 100		> 100	> 100	> 100	LD50 [9]: 800 mg/kg
CSc1nc(-c2ccc(Cl)cc2)nn1C	> 200	> 800	> 200		> 200	ED50 [17]: 100 mg/kg
COc1ccc(-c2nnc(SC)n2C)cc1	> 100		> 100	> 100	> 100	LD50 [9]: 800 mg/kg
CCS(=O)(=O)c1nnc(-c2ccccc2)n1C		> 800	> 200			ED50 [1]: 200 mg/kg; ED50 [17]: 100 mg/kg
CSc1nnc(-c2ccc(F)cc2)n1C	33.4	> 800	> 200	> 200	> 200	
